The values that follow come from ChEMBL document CHEMBL1146556, “Acetophenone derivatives from Acronychia pedunculata” (J Nat Prod, 2003).

The test system of assay [1] is Radical scavenging activity. Nature of the assay: Antioxidant activity assessed as DPPH radical scavenging activity at 500 uM after 30 mins. The format is functional. The essentials:
(§1)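 Radical scavenging was read as percent inhibition after a 30 min incubation.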
On the technique in general: The DPPH test is a chemical assay of radical scavenging.

In assay [2] the target is T1, Tyrosinase (Homo sapiens) (UniProt P14679).
T1 sequence (whole entry): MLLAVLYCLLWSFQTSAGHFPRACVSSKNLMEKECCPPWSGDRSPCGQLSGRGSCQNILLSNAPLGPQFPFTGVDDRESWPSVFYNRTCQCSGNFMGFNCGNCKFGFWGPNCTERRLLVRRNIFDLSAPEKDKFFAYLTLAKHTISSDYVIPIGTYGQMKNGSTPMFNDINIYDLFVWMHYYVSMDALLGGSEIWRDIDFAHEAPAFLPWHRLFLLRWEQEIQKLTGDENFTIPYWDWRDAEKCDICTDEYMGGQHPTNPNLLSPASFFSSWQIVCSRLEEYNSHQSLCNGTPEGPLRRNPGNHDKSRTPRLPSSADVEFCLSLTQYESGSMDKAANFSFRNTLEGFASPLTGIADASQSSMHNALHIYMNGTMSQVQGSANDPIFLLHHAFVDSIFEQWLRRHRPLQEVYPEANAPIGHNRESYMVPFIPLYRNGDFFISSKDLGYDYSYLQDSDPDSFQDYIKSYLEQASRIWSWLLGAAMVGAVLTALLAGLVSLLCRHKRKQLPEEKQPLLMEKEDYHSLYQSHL
Nature of the assay: Inhibition of tyrosinase at 500 uM.

Assay [3] relates to Radical scavenging activity. Put plainly: Antioxidant activity assessed as DPPH radical scavenging activity after 30 mins. In kind it is functional. The method, boiled down:
as §1

Assay [4] addresses T2, Tyrosinase (Homo sapiens, UniProt P14679).
T2 sequence (P14679 whole entry): T1 sequence (whole entry)
Put plainly: Inhibition of tyrosinase.

As a reminder, the inhibition is how much of the control response was suppressed. With `COc1c(CC=C(C)C)c(O)c(C(=O)CC(C)C)c(O)c1C(C)=O`, the inhibition in assay [1] was found to be 8.3%; in assay [2], 16.8%.
Broadly, the IC50 is the point on the concentration scale where inhibition reaches its midpoint. VITAMIN E: the IC50 in assay [3] was 8.3 µM.
As for `COc1c(CC=C(C)C)c2c(c(O)c1C(C)=O)C=CC(C)(C)O2`, the figures for the inhibition in assay [1] and in assay [2] were 2.9% and 2.5%, respectively.
Take `COc1c(CC=C(C)C)c2c(c(O)c1C(C)=O)C[C@H](C(C)(C)O)O2`: the inhibition in assay [1] was determined as 5.3%; in assay [2], 6.5%.
Regarding `COc1c(CC=C(C)C)c(O)c(C=O)c(O)c1C(C)=O`, the inhibition in assay [1] is 3.1%; in assay [2] it was 11.8%.
For `C=C(C)C(O)Cc1c(O)cc(O)c(C(C)=O)c1OC` (stereo not drawn), the figures for the inhibition in assay [1] and in assay [2] were 10.3% and 8.1%, respectively.
As to `COc1c(CC=C(C)C)c(O)c([C@H](CC(C)C)c2c(O)c(CC=C(C)C)c(O)c(C(C)=O)c2O)c(O)c1C(C)=O` [ACROVESTONE], the IC50 in assay [3] amounted to 493 µM; in assay [4], 333 µM.
